Results published in ChEMBL document CHEMBL3286252, “Synthesis, biological evaluation and structure-activity relationship of new GABA uptake inhibitors, derivatives of 4-aminobutanamides” (Eur J Med Chem, 2014).
The source made the active and inactive calls.

Legend:
Mus musculus [1] = assay: Anticonvulsant activity against pilocarpine-induced seizure in albino Swiss (CD-1) mouse assessed as prolongation of latency time to seizures at 100 mg/kg, ip administered 60 mins before pilocarpine challenge; format: functional; conditions: route intraperitoneal
Method in brief: (§1)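 CD-1 mice received compound or vehicle (1% Tween 80) i.p. 60 min before pilocarpine 400 mg/kg i.p. Scopolamine butylbromide 1 mg/kg i.p. was given 45 min before pilocarpine. 7–8 mice per group; Student's t-test versus vehicle; mean ± SEM.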

Mus musculus [2] = assay: Anticonvulsant activity against pilocarpine-induced seizure in albino Swiss (CD-1) mouse assessed as prolongation of latency time to death at 100 mg/kg, ip administered 60 mins before pilocarpine challenge; format: functional; conditions: route intraperitoneal
Method in brief: (§2)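 Male CD-1 mice dosed i.p. with compound or vehicle (1% Tween 80). Scopolamine butylbromide 1 mg/kg i.p. given 45 min before pilocarpine; pilocarpine 400 mg/kg i.p. given 60 min after compound. Observed 1 h. Latency to tonic-clonic seizure and latency to death recorded, cut-off 60 min. 7–8 mice per group, mean ± SEM, Student's t-test against vehicle.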

Mus musculus [3] = assay: Anticonvulsant activity against pilocarpine-induced seizure in albino Swiss (CD-1) mouse assessed as prolongation of latency time to seizures at 200 mg/kg, ip administered 60 mins before pilocarpine challenge; format: functional; conditions: route intraperitoneal; method in brief: as §1
Mus musculus [4] = assay: Anticonvulsant activity against pilocarpine-induced seizure in albino Swiss (CD-1) mouse assessed as prolongation of latency time to death at 200 mg/kg, ip administered 60 mins before pilocarpine challenge; format: functional; conditions: route intraperitoneal; method in brief: as §2
Mus musculus [5] = assay: Antidepressant-like activity in albino Swiss (CD-1) mouse assessed as reduction in immobility time at 15 mg/kg, ip by forced swim test; format: functional; conditions: route intraperitoneal
Method in brief: (§3)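 Compound or vehicle was given i.p. 60 min before the test. Each mouse was placed for 6 min in a glass cylinder (25 cm high, 10 cm diameter) holding 10 cm of water at 23–25 C. Immobility, meaning passive floating, was timed over the final 4 min. 7–8 mice per group; ANOVA with Dunnett's test.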

Mus musculus [6] = assay: Antidepressant-like activity in albino Swiss (CD-1) mouse assessed as reduction in immobility time at 30 mg/kg, ip by forced swim test; format: functional; conditions: route intraperitoneal; method in brief: as §3
Mus musculus [7] = assay: Antinociceptive activity in ip dosed albino Swiss (CD-1) mouse measured after 60 mins by hot plate test; format: functional, organism-based
[8] = molecular target: T1, GABA transporter 2 (Mus musculus) (UniProt P31651); assay: Inhibition of mouse GAT2 expressed in HEK293 cells assessed as decrease in [3H]GABA uptake; format: cell-based; conditions: concentration not given here
T1 sequence (whole entry): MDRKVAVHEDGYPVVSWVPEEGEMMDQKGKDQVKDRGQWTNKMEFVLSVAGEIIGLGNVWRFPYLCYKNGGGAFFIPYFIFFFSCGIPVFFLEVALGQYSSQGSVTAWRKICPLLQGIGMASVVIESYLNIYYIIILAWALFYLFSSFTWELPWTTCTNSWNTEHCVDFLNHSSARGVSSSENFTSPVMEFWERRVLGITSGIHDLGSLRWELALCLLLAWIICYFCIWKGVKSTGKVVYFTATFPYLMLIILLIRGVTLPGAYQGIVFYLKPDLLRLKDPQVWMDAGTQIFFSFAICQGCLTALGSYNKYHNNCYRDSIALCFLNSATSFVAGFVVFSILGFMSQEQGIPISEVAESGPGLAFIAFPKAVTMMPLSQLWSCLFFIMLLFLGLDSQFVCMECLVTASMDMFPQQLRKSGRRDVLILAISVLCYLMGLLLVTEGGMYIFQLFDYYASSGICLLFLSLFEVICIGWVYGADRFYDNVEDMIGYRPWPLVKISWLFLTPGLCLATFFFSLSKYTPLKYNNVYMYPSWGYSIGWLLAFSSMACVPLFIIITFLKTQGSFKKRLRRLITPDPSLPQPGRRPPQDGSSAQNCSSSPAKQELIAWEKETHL

Mus musculus [9] = assay: Anticonvulsant activity in albino Swiss (CD-1) mouse assessed as current intensity required to induce 50% tonic hind limb extensions at 100 mg/kg, ip after 60 mins by electroconvulsive threshold test (reference value: 6.61 mA); format: functional, Hindlimb; conditions: route intraperitoneal
Mus musculus [10] = assay: Anticonvulsant activity against pentylenetetrazole-induced seizure in albino Swiss (CD-1) mouse assessed as decrease in seizure episodes at 100 mg/kg, ip administered 60 mins prior to PTZ challenge; format: functional; conditions: route intraperitoneal
Method in brief: (§4)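 Male CD-1 mice, 18–22 g, given compound or vehicle i.p. 60 min before PTZ 100 mg/kg s.c. Each mouse observed alone for 30 min for clonic seizures: whole-body clonus over 3 s with loss of righting reflex. Read-outs: latency to first clonus, number of seizure episodes, and deaths within 30 min. Groups of 7–10 mice, compared with vehicle.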

Mus musculus [11] = assay: Anticonvulsant activity against pentylenetetrazole-induced seizure in albino Swiss (CD-1) mouse assessed as delay in onset of seizures at 100 mg/kg, ip administered 60 mins prior to PTZ challenge; format: functional; conditions: route intraperitoneal; method in brief: as §4
Mus musculus [12] = assay: Anticonvulsant activity against pentylenetetrazole-induced seizure in albino Swiss (CD-1) mouse assessed as decrease in mortality rate at 100 mg/kg, ip administered 60 mins prior to PTZ challenge; format: functional; conditions: route intraperitoneal; method in brief: as §4

COc1ccc(C(OCCN2CCC[C@H](C(=O)O)C2)(c2ccc(OC)cc2)c2ccc(OC)cc2)cc1
Activity (Mus musculus [1]): 158%
Activity (Mus musculus [2]): 243.8%
Activity (Mus musculus [3]): 258.9%
Activity (Mus musculus [4]): 202.7%
inhibition in vivo at 15 mg/kg (Mus musculus [5]): 12.1%
inhibition in vivo at 30 mg/kg (Mus musculus [6]): 19.9%
Activity (Mus musculus [7]): inactive
inhibition [8]: 56%
CS50 (Mus musculus [9]): 7.95 mA

CCC1(C)CC(=O)NC1=O (configuration not stated) [ETHOSUXIMIDE]
inhibition in vivo at 100 mg/kg (Mus musculus [10]): 64%
Activity (Mus musculus [11]): 120%
inhibition in vivo at 100 mg/kg (Mus musculus [12]): 75%
